According to ChEMBL document CHEMBL1145779, “Structure-activity relationship study and drug profile of N-(4-fluorophenylsulfonyl)-L-valyl-L-leucinal (SJA6017) as a potent calpain inhibitor” (J Med Chem, 2003):

Columns and labels:
[1] = The compound was tested for toxicity using human neuroblastoma SY5Y cells; type: cell-based
In short: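 Cytotoxicity was assessed in cultured human neuroblastoma SY5Y cells, alongside rat cerebellar granule neurons.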

[2] = Binding towards monkey plasma protein at 10 uM; type: ADME, cell-free; details: cercopithecidae
In short: (§1)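 Test compound incubated at 10 or 100 μM with plasma from mouse, rat, monkey, dog and human. The filtrate was analysed, and binding was expressed as percent bound at each concentration.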

[3] = Binding towards monkey plasma protein at 100 uM; type: ADME, cell-free; details: cercopithecidae; in short: as §1
[4] = Binding towards human plasma protein at 10 uM; type: ADME, cell-free; in short: as §1
[5] = Binding towards human plasma protein at 100 uM; type: ADME, cell-free; in short: as §1
Canis familiaris [6] = species on record: Canis familiaris; experiment: Plasma protein binding towards dog plasma at 10 uM; type: ADME, Canis lupus familiaris; in short: as §1
Mus musculus [7] = species on record: Mus musculus; experiment: Binding towards mouse plasma protein at 100 uM; type: ADME; in short: as §1
Rattus norvegicus [8] = species on record: Rattus norvegicus; experiment: Binding towards rat plasma protein at 10 uM; type: ADME; in short: as §1
Rattus norvegicus [9] = species on record: Rattus norvegicus; experiment: Binding towards rat plasma protein at 100 uM; type: ADME; in short: as §1
Cytochrome P450 2C19 = Cytochrome P450 2C19 (Homo sapiens, UniProt P33261); experiment: Inhibition of Cytochrome P450 2C19; type: ADME
Sequence of Cytochrome P450 2C19 (P33261 whole entry): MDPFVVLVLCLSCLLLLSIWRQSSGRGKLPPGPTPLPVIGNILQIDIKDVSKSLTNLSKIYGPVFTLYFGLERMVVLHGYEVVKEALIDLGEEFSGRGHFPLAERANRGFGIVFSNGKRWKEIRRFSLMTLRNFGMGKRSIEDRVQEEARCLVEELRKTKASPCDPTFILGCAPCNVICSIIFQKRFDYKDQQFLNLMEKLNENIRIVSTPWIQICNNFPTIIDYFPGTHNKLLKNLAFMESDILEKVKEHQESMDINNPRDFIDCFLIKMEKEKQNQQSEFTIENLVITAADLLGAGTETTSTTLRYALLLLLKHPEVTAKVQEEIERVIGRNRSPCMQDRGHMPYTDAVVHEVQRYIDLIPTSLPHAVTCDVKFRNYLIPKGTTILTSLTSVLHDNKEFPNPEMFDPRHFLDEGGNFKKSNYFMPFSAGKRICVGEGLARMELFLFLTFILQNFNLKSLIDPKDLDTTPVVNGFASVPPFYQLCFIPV

Cathepsin B = Cathepsin B (Homo sapiens, UniProt P07858); experiment: Inhibitory activity against Cathepsin B
Cytochrome P450 2C9 = Cytochrome P450 2C9 (Homo sapiens, UniProt P11712); experiment: Inhibition of Cytochrome P450 2C9; type: ADME
Sequence of Cytochrome P450 2C9 (P11712 whole entry): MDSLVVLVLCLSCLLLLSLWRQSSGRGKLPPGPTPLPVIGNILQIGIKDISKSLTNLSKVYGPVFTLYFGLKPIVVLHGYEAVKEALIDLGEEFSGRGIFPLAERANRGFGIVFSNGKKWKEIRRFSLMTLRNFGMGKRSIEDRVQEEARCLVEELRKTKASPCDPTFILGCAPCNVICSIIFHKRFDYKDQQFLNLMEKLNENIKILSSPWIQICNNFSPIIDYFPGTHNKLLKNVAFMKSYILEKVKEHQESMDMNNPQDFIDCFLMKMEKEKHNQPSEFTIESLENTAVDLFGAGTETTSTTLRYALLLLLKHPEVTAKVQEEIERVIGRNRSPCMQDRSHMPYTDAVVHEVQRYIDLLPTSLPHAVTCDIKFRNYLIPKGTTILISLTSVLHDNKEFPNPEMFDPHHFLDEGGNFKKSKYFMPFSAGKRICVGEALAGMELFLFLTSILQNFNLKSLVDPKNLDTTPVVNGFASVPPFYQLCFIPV

Coagulation factor X = Coagulation factor X (Homo sapiens, UniProt P00742); experiment: Inhibitory activity against Coagulation factor X
Sequence of Coagulation factor X (P00742 41-179 limits assumed): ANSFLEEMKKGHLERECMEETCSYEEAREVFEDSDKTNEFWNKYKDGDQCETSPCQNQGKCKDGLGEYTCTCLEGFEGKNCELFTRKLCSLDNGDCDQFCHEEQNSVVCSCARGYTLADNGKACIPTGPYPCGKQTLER
Sequence of Coagulation factor X (P00742 235-488 limits assumed): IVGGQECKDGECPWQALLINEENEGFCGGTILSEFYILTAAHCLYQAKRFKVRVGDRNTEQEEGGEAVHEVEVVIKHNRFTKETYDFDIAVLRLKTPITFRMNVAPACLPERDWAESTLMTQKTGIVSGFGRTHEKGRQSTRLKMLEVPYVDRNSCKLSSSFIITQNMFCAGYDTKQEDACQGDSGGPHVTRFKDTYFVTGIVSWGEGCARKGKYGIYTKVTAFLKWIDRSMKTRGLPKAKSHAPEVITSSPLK

Coagulation factor VII = biological target: T1, Coagulation factor VII (Homo sapiens, UniProt P08709); experiment: Inhibitory activity against coagulation factor VII
T1 sequence (P08709 whole entry): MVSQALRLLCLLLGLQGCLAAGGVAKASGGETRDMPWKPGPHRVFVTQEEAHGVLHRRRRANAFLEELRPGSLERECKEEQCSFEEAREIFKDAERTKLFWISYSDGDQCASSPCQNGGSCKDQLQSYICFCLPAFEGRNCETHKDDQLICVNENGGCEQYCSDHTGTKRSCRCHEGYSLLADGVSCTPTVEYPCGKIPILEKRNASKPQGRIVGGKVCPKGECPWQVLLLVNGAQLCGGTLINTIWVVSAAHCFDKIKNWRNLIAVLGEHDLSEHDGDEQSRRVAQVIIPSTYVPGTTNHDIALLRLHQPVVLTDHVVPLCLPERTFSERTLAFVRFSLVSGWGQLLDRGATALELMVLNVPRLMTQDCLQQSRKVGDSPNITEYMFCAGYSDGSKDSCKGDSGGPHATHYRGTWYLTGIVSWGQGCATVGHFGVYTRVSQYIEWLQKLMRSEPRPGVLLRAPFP

Chymotrypsinogen A = Chymotrypsinogen A (Bos taurus, UniProt P00766); experiment: Inhibitory activity against Chymotrypsinogen
Cytochrome P450 3A4 [10] = biological target: T2, Cytochrome P450 3A4 (Homo sapiens, UniProt P08684); experiment: Inhibition of Cytochrome P450 3A4 as BFC substrate; type: ADME
T2 sequence (P08684 whole entry): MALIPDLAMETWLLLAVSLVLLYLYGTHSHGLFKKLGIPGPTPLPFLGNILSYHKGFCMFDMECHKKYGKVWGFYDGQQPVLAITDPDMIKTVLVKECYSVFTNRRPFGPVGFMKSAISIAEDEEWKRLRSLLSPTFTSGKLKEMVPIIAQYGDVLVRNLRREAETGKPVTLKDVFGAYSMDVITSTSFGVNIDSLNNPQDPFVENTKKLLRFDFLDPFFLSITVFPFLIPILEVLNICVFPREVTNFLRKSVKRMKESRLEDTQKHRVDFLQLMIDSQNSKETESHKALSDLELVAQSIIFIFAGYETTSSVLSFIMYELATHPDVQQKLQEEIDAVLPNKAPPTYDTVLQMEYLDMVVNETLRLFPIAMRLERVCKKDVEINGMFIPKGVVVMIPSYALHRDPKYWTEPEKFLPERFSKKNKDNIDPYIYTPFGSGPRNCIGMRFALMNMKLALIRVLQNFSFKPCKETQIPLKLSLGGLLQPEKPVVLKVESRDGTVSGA

Cytochrome P450 3A4 [11] = biological target: T2, Cytochrome P450 3A4; experiment: Inhibition of Cytochrome P450 3A4 as BQ substrate; type: ADME
Cytochrome P450 2D6 = Cytochrome P450 2D6 (Homo sapiens, UniProt P10635); experiment: Inhibition of Cytochrome P450 2D6; type: ADME
Sequence of Cytochrome P450 2D6 (P10635 whole entry): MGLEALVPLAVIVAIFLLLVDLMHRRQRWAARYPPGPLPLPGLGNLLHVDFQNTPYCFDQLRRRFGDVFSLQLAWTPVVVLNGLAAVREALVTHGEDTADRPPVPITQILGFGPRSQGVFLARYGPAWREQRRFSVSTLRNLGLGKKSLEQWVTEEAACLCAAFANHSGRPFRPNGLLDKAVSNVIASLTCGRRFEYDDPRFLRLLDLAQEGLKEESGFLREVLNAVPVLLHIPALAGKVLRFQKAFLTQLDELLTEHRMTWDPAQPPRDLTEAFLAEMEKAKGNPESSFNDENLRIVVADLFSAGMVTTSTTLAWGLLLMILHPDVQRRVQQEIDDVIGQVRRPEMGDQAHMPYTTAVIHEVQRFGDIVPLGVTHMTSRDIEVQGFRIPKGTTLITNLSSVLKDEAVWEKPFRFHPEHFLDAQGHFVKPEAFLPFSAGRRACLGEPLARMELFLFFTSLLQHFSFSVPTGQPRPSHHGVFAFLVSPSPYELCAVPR

Caspase-1 = biological target: T3, Caspase-1 (Homo sapiens, UniProt P29466); experiment: Inhibitory activity against interleukin 1-beta converting enzyme (IL-1 beta converting enzyme)
T3 sequence (P29466 whole entry): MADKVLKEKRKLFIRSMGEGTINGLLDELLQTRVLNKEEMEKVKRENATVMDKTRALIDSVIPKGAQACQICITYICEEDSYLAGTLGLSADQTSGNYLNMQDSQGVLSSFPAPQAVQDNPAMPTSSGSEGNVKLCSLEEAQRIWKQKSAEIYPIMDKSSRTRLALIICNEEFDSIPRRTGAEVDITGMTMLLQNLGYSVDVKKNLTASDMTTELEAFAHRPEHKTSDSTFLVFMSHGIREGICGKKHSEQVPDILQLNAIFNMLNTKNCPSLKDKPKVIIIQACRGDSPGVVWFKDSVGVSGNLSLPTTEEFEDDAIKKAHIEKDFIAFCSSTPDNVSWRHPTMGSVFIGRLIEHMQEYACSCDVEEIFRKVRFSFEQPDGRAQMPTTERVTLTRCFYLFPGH

Proteasome = experiment: Inhibitory activity against proteasome; type: subcellular
Serine protease 1 = Serine protease 1 (Homo sapiens, UniProt P07477); experiment: Inhibitory activity against trypsin
Sequence of Serine protease 1 (P07477 whole entry): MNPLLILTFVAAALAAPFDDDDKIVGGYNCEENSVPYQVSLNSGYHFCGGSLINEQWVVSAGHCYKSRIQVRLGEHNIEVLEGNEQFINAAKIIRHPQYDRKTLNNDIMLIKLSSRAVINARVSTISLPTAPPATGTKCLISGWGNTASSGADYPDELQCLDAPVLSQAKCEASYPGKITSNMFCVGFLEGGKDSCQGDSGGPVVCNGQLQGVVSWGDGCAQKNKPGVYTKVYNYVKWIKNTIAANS

Prothrombin = Prothrombin (Homo sapiens, UniProt P00734); experiment: Inhibitory activity against thrombin
Canis familiaris [12] = species on record: Canis familiaris; experiment: Plasma protein binding towards dog plasma at 100 uM; type: ADME, Canis lupus familiaris; in short: as §1
Mus musculus [13] = species on record: Mus musculus; experiment: Binding towards mouse plasma protein at 10 uM; type: ADME; in short: as §1

## CC(C)C[C@H](C=O)NC(=O)[C@@H](NS(=O)(=O)c1ccc2ccccc2c1)C(C)C
[1]; read-out: LD50 (the source's name)
  CC50: 9.8 µM

## CC(C)C[C@H](C=O)NC(=O)[C@@H](NS(=O)(=O)c1ccc(F)cc1)C(C)C
[2]
  Binding: 95.1%
[3]
  Binding: 90.5%
[4]
  Binding: 95.4%
[5]
  Binding: 91.6%
Canis familiaris [6]
  Binding: 75.8%
Mus musculus [7]
  Binding: 90.2%
Rattus norvegicus [8]
  Binding: 89.9%
Rattus norvegicus [9]
  Binding: 85.4%
Cytochrome P450 2C19
  IC50: 177 µM
Cathepsin B
  IC50: 15 nM
Cytochrome P450 2C9
  IC50: 492 µM
Coagulation factor X
  IC50: > 60 µM
Coagulation factor VII
  IC50: > 100 µM
Chymotrypsinogen A
  IC50: > 200 µM
Cytochrome P450 3A4 [10]
  IC50: 81 µM
Cytochrome P450 3A4 [11]
  IC50: 531 µM
Cytochrome P450 2D6
  IC50: 291 µM
Caspase-1
  IC50: > 100 µM
[1]
  CC50: > 1000 µM
Proteasome
  IC50: > 200 µM
Serine protease 1
  IC50: > 100 µM
Prothrombin
  IC50: > 100 µM
Canis familiaris [12]
  Binding: 66.8%
Mus musculus [13]
  Binding: 89.9%
